Shown are actives, neighbours in structure and some others; about 2.4% of the full set was active somewhere.
HIV Env fusion: inhibitors of HIV Env-mediated cell fusion | inhibition, % at 12.3 µM | 360,000 compounds, 1.1% hits | HeLa-JRFL Env/CEM21 cell fusion, luciferase;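 active = mean replicate inhibition score of at least 50 and every replicate individually at or above 50; inconclusive = only one of the two criteria met; inactive = mean below 50 and not all replicates reaching 50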;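 also: 0% = plate neutral controls and 100% = maraviroc near 300 nM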
miR-122 sensor: miR-122 inhibition in Huh7 cells. AID 602342. activation (reporter increase), % at 12.5 µM. 340,000 compounds, 0.3% hits. Huh7 miR-122 Renilla luciferase sensor, 48 h; neutral wells = 0, positive control = 100;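 active = mean replicate activation score at least 90 and every replicate individually at or above 90; inconclusive = only one of the two criteria met; inactive = neither criterion met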;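 also: higher luciferase means less miR-122 activity so hits act as miR-122 inhibitors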
GSIS activator: primary screen for activators of insulin secretion dependent on glucose, INS-1E cells, GLuc reporter luminescence; activation, % at 16.6 µM; AID 743287; INS-1E GLuc reporter insulin secretion, 2-3 h; 370,000 compounds, 0.61% hits;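 active = lowest replicate activation of at least 40%, so every replicate reaches that level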;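 also: 0% = median of neutral control wells and 100% = median of IBMX positive control wells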
Rtt109 HAT inh: C. albicans Rtt109 histone acetyltransferase inhibition. Q5AAJ8. purified Rtt109/Vps75, ThioGlo CoA-SH fluorescence, 4 h. inhibition, % at 34.9 µM. 330,000 compounds, 0.16% hits. AID 540336;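 active = inhibition of at least 50% in every replicate; inconclusive = best replicate reaches 50% inhibition but some replicates fall short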
dFosB act: activators of mouse delta FosB homodimer; activation, % at 25 µM; 340,000 compounds, 0.99% hits; purified delta FosB, TAMRA-CDK5 oligo fluorescence polarization; percent of positive-control signal above neutral wells; AID 493131; P13346;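 active = mean activation above about 17%, with every replicate also reaching it, limit read from the data, passing the limit was not always enough; inconclusive = only one of the two conditions met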
Target sequence (P13346 whole entry, looked up): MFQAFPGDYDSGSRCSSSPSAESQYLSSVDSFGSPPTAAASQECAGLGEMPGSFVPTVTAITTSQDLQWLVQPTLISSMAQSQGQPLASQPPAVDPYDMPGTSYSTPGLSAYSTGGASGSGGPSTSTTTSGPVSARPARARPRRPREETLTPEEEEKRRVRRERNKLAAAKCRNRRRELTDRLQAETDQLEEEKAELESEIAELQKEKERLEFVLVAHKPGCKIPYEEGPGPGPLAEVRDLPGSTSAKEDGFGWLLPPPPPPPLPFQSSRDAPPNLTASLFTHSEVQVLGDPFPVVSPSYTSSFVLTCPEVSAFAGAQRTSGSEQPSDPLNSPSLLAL
Cneo AK release: Cryptococcus neoformans lysis via adenylate kinase release; C. neoformans lysis, adenylate kinase release luminescence, 4 h; normalised: neutral wells 0, clomiphene wells 100; lysis activity, % at 15 µM; 360,000 compounds, 0.2% hits; AID 651654;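 active = mean lysis activity across replicates of at least 80%, whatever share of replicates individually reach that level; inactive = mean lysis activity below 80%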
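read-out = cell lysis signal | test system = log-phase Cryptococcus neoformans yeast cells | input = cells at 5 × 10^6 per mL | medium = fresh YPD growth medium | signal = luminescent adenylate kinase detection reagent | timing = 4 h at 37 °C static, read 1 h later | dosing = single dose | controls = Clomiphene as positive lysis control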
Active calls of the source: *; ? = inconclusive; . = no result given; [ ] = remark or other dose.

SMILES	HIV Env fusion	miR-122 sensor	GSIS activator	Rtt109 HAT inh	dFosB act	Cneo AK release
O=C(NCC[C@H]1CC[C@@H](NS(=O)(=O)c2ccc(Cl)cc2)[C@H](CO)O1)Nc1ccc(F)cc1	.	.	-16.5	.	.	.
COc1ccc(CN2CC3(C2)CN(C(=O)CN(C)C)[C@H](CO)c2[nH]c4cc(OC)ccc4c23)cc1	13.4[16.7 µM]	.	36.0	.	.	.
COc1ccccc1NS(=O)(=O)c1cc(NC(=O)c2sccc2C)ccc1N1CCOCC1	4.3	84.3	.	27.5	-4.7	2.5
COc1ccc(S(=O)(=O)Nc2ccccc2OC)cc1N=Nc1c(O)[nH]c(=S)[nH]c1=O	-8.7	2.9	98.8*	6.0	-5.1	1.6
C[C@@H]1CN([C@@H](C)CO)C(=O)Cc2cc(NS(=O)(=O)c3ccc(F)cc3)ccc2O[C@H]1CN(C)S(=O)(=O)c1cccs1	-1.3[16.7 µM]	0.0[16.7 µM]	1.8	.	.	37.9
CN1CCN(C(=O)C[C@@H]2CC[C@H]3[C@@H](COC[C@@H](O)CN3Cc3ccc4c(c3)OCO4)O2)CC1	.	2.7[16.7 µM]	17.5	.	.	0.3
COc1cc(NS(=O)(=O)c2ccc(NC(=S)NC(=O)c3cccs3)cc2)nc(OC)n1	-1.3	.	-2.9	-2.6	-3.7	.
CN1CCN(C(=O)C[C@H]2CC[C@@H]3[C@H](COC[C@H](O)CN3Cc3ccc4c(c3)OCO4)O2)CC1	.	1.4[16.7 µM]	16.3	.	.	-0.6
CN1CCN(CCCNC(=O)c2ccc(/C=C3/Sc4ccccc4N(Cc4cccc(Cl)c4)C3=O)cc2)CC1	11.0	-7.2	128.5*	42.6	-366.7	1.0
O=C(CSc1c(Cl)cccc1Cl)NC1CCCc2ccccc21 (stereo not given)	-3.0	13.6	40.8*	0.6	-1.8	-1.1
COc1cc(/C=N/NC(=O)c2ccncc2)ccc1OC(=O)c1ccccc1Cl	14.2	.	-5.7	-5.0	-20.1	.
Cc1ccc(NC(=O)OCc2cc(-c3ccccc3)on2)cc1	-12.6	.	5.8	55.8*	-6.7	.
C/C(=N\NC(=O)c1nnn(-c2nonc2N)c1C(C)C)c1ccncc1	-98.5	-8.6	14.4	-0.8	-1.7	5.5
c1ccc(-c2csc3ncnc(NCCN4CCOCC4)c23)cc1	78.4*	-2.8	32.4	1.3	-6.6	.
CCOc1ccc(-c2cccc(NS(=O)(=O)c3ccccc3[N+](=O)[O-])c2)nn1	94.1*	1.9	28.5	5.0	-5.2	1.7
CCN(CC)c1ccc(C2C(C(=O)OCCOC)=C(C)NC3=C2C(=O)CC(C)(C)C3)cc1 (stereo not given)	.	95.1*	.	-8.9	-4.1	0.4
C[C@@H]1CCCCO[C@@H](CN(C)CC2CCCCC2)[C@@H](C)CN([C@@H](C)CO)C(=O)c2cc(NS(=O)(=O)c3cccs3)ccc2O1	-33.8[16.7 µM]	5.5[16.7 µM]	-3.0	.	.	1.7
O=C1C(C2=NC(c3ccccn3)C3C(=O)N(c4ccccc4)C(=O)C23)=C(O)c2ccccc21 (stereo not given)	3.6	-7.3	0.7	-8.7	26.5*	.
O=C(C1CCC1)N1CCCCN2[C@H](CO)[C@@H](c3ccc(C#CC4CCCC4)cc3)[C@H]2C1	.	-25.3[16.7 µM]	.	.	.	1.2
C[C@H]1CN([C@@H](C)CO)C(=O)c2cc(NS(=O)(=O)c3ccc(F)cc3)ccc2O[C@H]1CN(C)S(=O)(=O)c1ccc(F)cc1	57.5*[16.7 µM]	-1.7[16.7 µM]	-10.1	.	.	-1.8
COc1ccccc1-c1ccc([C@H]2[C@H]3CN(Cc4ccncc4)CCCCN3[C@H]2CO)cc1	.	-3.3[16.7 µM]	-12.3	.	.	-6.7
O=C(CSc1ccc(-c2nc3ccccc3[nH]2)cn1)Nc1ccc(S(=O)(=O)NC2CC2)cc1	7.8	-0.7	-2.8	5.7	-7.2	-3.7
C[C@@H]1CN([C@H](C)CO)C(=O)Cc2cc(NC(=O)Cc3ccccc3)ccc2O[C@@H]1CN(C)C(=O)Nc1cccc2ccccc12	1.0[16.7 µM]	-1.8[16.7 µM]	-17.3	.	.	.
CCCCN1CC[C@H]2C=CC[C@@H](C(=O)Nc3ccc(Cl)c(C(F)(F)F)c3)[C@H]2C1=O	31.7	-7.5	-10.3	9.5	9.4	-0.2
COc1ccc(N2CCN(C(=O)C(Cc3ccccc3)n3cccc3)CC2)cc1 (stereo not given)	-2.4	0.8	.	-1.5	-8.3	0.2
COCC(=O)N1[C@H](C(=O)N2CCCCC2)[C@@H](CO)[C@@H]2Cn3c(ccc(C4=CCCC4)c3=O)[C@@H]21	.	-0.4[16.7 µM]	4.7	.	.	-3.2
CCOC(=O)CN1CCCc2nc(C)c(C)cc21	84.4*	.	.	.	.	.
C[C@H](CO)N1C[C@H](C)[C@H](CN(C)S(=O)(=O)c2ccccc2)Oc2ncc(/C=C/c3ccccc3)cc2C1=O	73.7*[16.7 µM]	-11.6[16.7 µM]	4.4	.	.	6.2
O=C(NC(c1ccc(F)cc1)c1ccc2ccccc2n1)C1CCN(CCOc2ccc(Cl)cc2)CC1 (stereo not given)	77.2*	-7.1	-36.1	.	.	4.9
